UPR CHOP act = activators of apoptotic CHOP UPR arm, primary screen, cell-based, CHO-CHOP luciferase reporter, luminescence, uHTS. activation, % at 10 µM. hit rate 0.34% among 330,000. UPR activation; percent of tunicamycin response over DMSO baseline. AID 449763, 2010;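 active means at 10 µM dose, activation of 40% or more, normalized to positive control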
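Test system: CHO CHOP reporter cells. Input: 500 CHO-CHOP cells per well. Medium: F12 with 10% FBS. Technique: luciferase luminescence. Measure: percent activation relative to tunicamycin control. Dosing: 10 µM compound, 0.5% DMSO. Timing: 16-18 h cell attachment, then 6 h compound exposure, 37 °C.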
UPR XBP1 act = activators of adaptive XBP1 UPR arm, primary screen, cell-based, CHO-XBP1 luciferase reporter, luminescence, uHTS; IRE1-XBP1 UPR activation; percent of tunicamycin response, DMSO as zero; hit rate 0.33% among 330,000; activation, % at 20 µM;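 active means versus positive control, 20 µM dose yields 30% or more activation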
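Assay system: CHO-XBP1 luciferase reporter cells; Schedule: 6 h treatment, 37 °C; Detection: glow luminescence from Steady-Glo reagent; Benchmarks: high control tunicamycin 10 µg/mL final, low control DMSO vehicle only.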
M18AAP inhibitor = PfM18AAP inhibitors, malaria aminopeptidase, primary screen, biochemical, QFRET, recombinant enzyme | inhibition, % at 7.35 µM | hit rate 1.2% among 290,000 | H-Glu-NHMec fluorogenic cleavage | M18 aspartyl aminopeptidase (Plasmodium falciparum 3D7);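 active means inhibition above the campaign mean inhibition over all tested compounds plus 3 SD, cut at about 28% in these data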
p97 ATPase inh = inhibitors of human p97 ATPase, primary screen, biochemical | Transitional endoplasmic reticulum ATPase (Homo sapiens), P55072 | recombinant p97 ATPase, Kinase-Glo ATP luminescence, 3 h | inhibition, % at 8 µM | hit rate 0.42% among 220,000; in the data active means inhibition above about 15%
Target sequence (P55072 whole entry, looked up): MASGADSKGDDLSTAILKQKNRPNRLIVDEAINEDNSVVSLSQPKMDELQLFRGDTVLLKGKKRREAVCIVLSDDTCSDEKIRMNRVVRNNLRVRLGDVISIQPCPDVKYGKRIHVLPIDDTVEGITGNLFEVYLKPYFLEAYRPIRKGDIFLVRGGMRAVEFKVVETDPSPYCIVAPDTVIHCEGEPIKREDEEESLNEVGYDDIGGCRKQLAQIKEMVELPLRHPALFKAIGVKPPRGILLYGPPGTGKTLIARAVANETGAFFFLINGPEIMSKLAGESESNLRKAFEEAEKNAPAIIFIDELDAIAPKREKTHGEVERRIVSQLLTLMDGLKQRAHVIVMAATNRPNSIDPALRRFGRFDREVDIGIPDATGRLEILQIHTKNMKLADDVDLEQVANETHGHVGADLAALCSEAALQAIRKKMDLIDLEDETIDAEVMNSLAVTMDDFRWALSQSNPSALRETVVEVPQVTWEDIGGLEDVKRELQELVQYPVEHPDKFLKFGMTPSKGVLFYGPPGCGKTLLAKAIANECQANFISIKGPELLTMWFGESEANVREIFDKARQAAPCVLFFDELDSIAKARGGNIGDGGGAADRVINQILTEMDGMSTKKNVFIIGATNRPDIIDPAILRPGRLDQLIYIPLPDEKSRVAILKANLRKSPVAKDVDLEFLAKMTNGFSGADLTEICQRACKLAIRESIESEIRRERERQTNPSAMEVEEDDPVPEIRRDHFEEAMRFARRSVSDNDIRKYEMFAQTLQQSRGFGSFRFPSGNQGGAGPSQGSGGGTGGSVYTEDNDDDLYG
NS3 helicase inh = inhibitors of HCV NS3 helicase, primary screen, biochemical, Cy5 molecular beacon fluorescence | inhibition, % at 10.9 µM | Hepatitis C virus NS3 helicase | NS3 helicase DNA unwinding | hit rate 0.56% among 290,000 | AID 1800, 2009;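 active means inhibition above the mean of all tested compounds plus 3 SD, set per campaign, cut at about 35% in these data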
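System: NS3 helicase fragment of HCV / Schedule: 1 h at 25 °C / Control set: DMSO alone as 0% and 110 µM thioflavine S as 100% / Reagent: Cy5/quencher beacon DNA duplex and ATP to start / Technique: Cy5 fluorescence / Replication: singlicate / Evaluation: % inhibition of end-to-start signal ratio versus controls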
CHOP inhibitor = inhibitors of CHOP promoter induction, primary screen, cell-based, unfolded protein response, luciferase reporter; CHO-K1 CHOP-promoter luciferase, tunicamycin-induced, 15-18 h; inhibition, % at 10 µM; hit rate 3.8% among 220,000; AID 2732, 2010;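 active means compounds that reduced the stress-induced luciferase reporter signal by more than about 70% of percent inhibition, limit read from the data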
Large screens that a line does not name were inactive. Sampled rows, rich in hits. Any-hit rate of the full collection: about 4.5%.

CCOC(=O)Cc1csc(NC(=O)c2csc3c2CCCC3)n1	CHOP inhibitor 75.9
Cc1cc(=O)[nH]c(Nc2ccc(C(=O)OC(C)C)cc2)n1	CHOP inhibitor 70
Cc1cccn2c(=O)nc(SCC(=O)Nc3ccc4c(c3)OCO4)nc12	none (no result: M18AAP inhibitor, p97 ATPase inh, NS3 helicase inh, CHOP inhibitor)
CCOC(=O)c1cnc(-c2ccccc2)nc1Oc1ccc(Cl)c(Cl)c1	none
CC(CCc1ccccc1)NC(=O)c1ccc(NC(=O)c2ccccc2)cc1 (stereo unspecified)	CHOP inhibitor 85
CCCCNC(=O)CCC(=O)N1CCN(C(c2ccccc2)c2ccccc2)CC1	none (no result: p97 ATPase inh, CHOP inhibitor)
CC(C)CC(=O)NC(=S)Nc1ccc(S(=O)(=O)NC(C)(C)C)cc1	none
CCOC(=O)c1ccc(NC(=O)CCc2nc(-c3ccccc3)no2)cc1	CHOP inhibitor 79
O=C(Nc1nnc(-c2ccccc2Cl)o1)c1ccc(S(=O)(=O)N2CCCCCC2)cc1	none
O=C1COc2ccc(N3C(=O)C=CC3=O)cc2N1	CHOP inhibitor 95.2
Cc1cc(NC(=O)c2ccc(C)c(C)c2)no1	none (no result: p97 ATPase inh, CHOP inhibitor)
CC(C)=CC(=O)NCCc1ccccc1	CHOP inhibitor 85
Cc1[nH]c(C)c(S(=O)(=O)N2CCN(c3ccc(Cl)cc3)CC2)c1C(=O)N1CCCC1	none (no result: p97 ATPase inh, CHOP inhibitor)
COc1ccc(-c2cc(C(F)(F)F)n3nc(C(=O)Nc4c(C)n(C)n(-c5ccccc5)c4=O)cc3n2)cc1	p97 ATPase inh 16.7 (no result: UPR CHOP act, UPR XBP1 act)
O=C1/C(=C/N(C(=O)c2ccco2)c2ccc(Br)cc2)Sc2ccccc21	CHOP inhibitor 90
CCCCNC(=O)C(=O)N/N=C/c1ccc(OCC(=O)Nc2cccc(OC)c2)c(OC)c1	CHOP inhibitor 99
O=C(Nc1ccc(Nc2ccccc2)cc1)C(Cl)Cl	none
CCOC(=O)c1c(NC(=O)c2cc(CC(C)C)on2)sc(C(C)=O)c1C	none
COC(=O)C(NC(=O)c1ccccc1C(=O)O)c1ccc2ccccc2c1 (stereo unspecified)	none (no result: p97 ATPase inh, CHOP inhibitor)
O=C(O)c1cc(N/N=C/c2ccc3c(c2)OCCO3)ccc1Cl	CHOP inhibitor 72 (no result: UPR CHOP act, UPR XBP1 act)
CCCCCCCCCCCCCCCCOCC(COCC(F)(F)F)OP(=O)(O)OCO (stereo unspecified)	none (no result: UPR CHOP act, UPR XBP1 act, M18AAP inhibitor, p97 ATPase inh, NS3 helicase inh)
CCn1c2c(c3cc(Cl)ccc31)CCCC2=O	CHOP inhibitor 76
CCN1CCN(S(=O)(=O)c2ccc(Cl)c(C(=O)NC3CCCCC3)c2)CC1	none (no result: M18AAP inhibitor, p97 ATPase inh, NS3 helicase inh, CHOP inhibitor)
COc1ccccc1N(/N=C1\Sc2ccccc2C1=O)C(C)=O	p97 ATPase inh 15
COc1cc(/C=N/O)ccc1OCc1ccc(C(=O)O)cc1	CHOP inhibitor 90.5
O=C(COC(=O)C1CCC1)NCc1ccc(F)cc1	none (no result: M18AAP inhibitor, p97 ATPase inh, NS3 helicase inh, CHOP inhibitor)
c1ccc(CC2CCN(Cc3nc(-c4ccccc4)no3)CC2)cc1	CHOP inhibitor 92
CC(C)(c1ccccc1)c1ccc(OCCn2cnc3ccccc3c2=O)cc1	CHOP inhibitor 77
CCOc1cc(/C=N/N=C(N)N)ccc1OCc1ccc(Cl)cc1	CHOP inhibitor 108.5 (no result: UPR CHOP act, UPR XBP1 act)
CCOC(CNC(=O)c1ccc2c(c1)ncn2-c1ccccc1OC)OCC	none (no result: p97 ATPase inh, CHOP inhibitor)
COc1cc(/C=C(/C#N)C(=O)Nc2ccccc2)c(Br)cc1OCc1ccc(C(=O)O)cc1	CHOP inhibitor 79.5
O=C(N/N=C/c1ccc(Cl)cc1Cl)c1n[nH]c2c1CCCC2	none
O=C(NNc1nc(Nc2ccccc2)nc(N2CCOCC2)n1)Nc1ccc(Cl)cc1	CHOP inhibitor 95
COc1cccc(NC(=O)CN(C)C(=O)C(CCSC)NC(=O)c2ccco2)c1 (stereo unspecified)	none (no result: M18AAP inhibitor, p97 ATPase inh, NS3 helicase inh, CHOP inhibitor)
CC1CCCCN1C(=O)c1cc2nc(-c3ccccc3)cc(-c3ccccc3)n2n1 (stereo unspecified)	CHOP inhibitor 81.8
COc1cccc(Nc2ncccc2C(=O)Nc2ccccc2)c1	CHOP inhibitor 85
COC(=O)C1=CN(c2cccc(Cl)c2)C=C(C(=O)OC)C1c1cccc(OC)c1	none (no result: p97 ATPase inh, CHOP inhibitor)
Cc1occc1C(=O)N/N=C/c1ccc(OCc2ccccc2)cc1	CHOP inhibitor 71
Cc1cccc(C2(c3cccc(C)c3)CC2C(=O)Nc2ccc([N+](=O)[O-])cc2O)c1 (stereo unspecified)	CHOP inhibitor 103.3
CCOC(=O)N1CCC(NC(=O)c2ccc(CS(=O)c3cccc(Cl)c3)o2)CC1 (stereo unspecified)	none (no result: p97 ATPase inh, CHOP inhibitor)
COCCn1c(C)cc(C2=NNC(=Nc3ccccc3F)SC2)c1C	CHOP inhibitor 70
Cc1cc(NC(=O)CSc2nnc(-c3ccccc3)o2)no1	none
C#CCN(CC=C)C(=O)c1ccc(OC2CCN(S(=O)(=O)N(C)C)CC2)cc1	none (no result: p97 ATPase inh, CHOP inhibitor)
CC1Cc2ccccc2N1C(=O)CCS(=O)(=O)c1cccs1 (stereo unspecified)	none
Cc1cc2occ(CC(=O)Nc3nnc(C4CC4)s3)c2cc1C	CHOP inhibitor 90
Cc1cccc(NS(=O)(=O)c2ccc(C)c(C(=O)NCc3ccccn3)c2)c1	none (no result: M18AAP inhibitor, p97 ATPase inh, NS3 helicase inh, CHOP inhibitor)
Cc1ccc(C)c(N2CCN(C(=O)c3ccccc3Br)CC2)c1	CHOP inhibitor 87.4
CSc1ccccc1NC(=O)c1cc(CC(C)C)on1	CHOP inhibitor 75.2
O=C(Nc1nnc(-c2ccc3c(c2)CCCC3)o1)c1ccccc1	CHOP inhibitor 100
CCCCN(CC)S(=O)(=O)c1ccc(C(=O)Nc2nnc(-c3ccccc3Cl)o2)cc1	CHOP inhibitor 87.8
O=C(c1ccco1)n1nc(NCc2ccccc2)nc1NCc1ccccc1	none
CC(=O)n1nc(-c2ccccc2)nc1NCc1ccc(F)cc1	CHOP inhibitor 73.8
Cc1cccc(N2CCN(C(=S)c3ccc([N+](=O)[O-])cc3)CC2)c1	M18AAP inhibitor 29.6
CCOC(=O)CCSc1n[nH]c(=S)s1	none
COc1ccccc1CNC(=O)[C@@H]1CCCN1S(=O)(=O)c1ccccc1F	none (no result: p97 ATPase inh, CHOP inhibitor)
O=C(c1cccc(Cl)c1)c1nn(-c2ccccc2)c(=O)cc1C(F)(F)F	CHOP inhibitor 84.9

Source: PubChem BioAssay
